Screens deposited in PubChem by several laboratories.
Hck-Nef inh – blocks Nef-activated human Hck kinase | Recombinant Hck-YEEI plus Nef, Z-Lyte FRET kinase assay | hit rate 0.68% among 220,000 | AID 463187 | inhibition, % at 20 µM;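 active = Hck-Nef kinase inhibition above about 50%, limit read from the data; inactive = inhibition below that limit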
PKD1 inh – inhibitors of human PKD1 kinase | Q15139 | PKD1 kinase fluorescence polarization assay | inhibition, % (test concentration not listed) | hit rate 0.056% among 200,000 | AID 797; in the data active = inhibition above about 50%
Rad51 HR inh – Rad51 (human) homologous recombination inhibition; AID 1385; hit rate 0.085% among 200,000; inhibition, % at 10 µM; hRad51 DNA strand exchange, fluorescence dequenching; Q06609;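 active = inhibition above 40% at the single screening dose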
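Material: hRad51 filaments on single-stranded DNA; Reagent: Donor/quencher-labelled 47-bp dsDNA substrate; Compound: 10 µM final, single point; Schedule: 37 °C 15-min filament assembly, 30-min compound preincubation, 15-min exchange; Technique: FRET fluorescence, excitation 485 nm, emission 520 nm; Benchmarks: control wells and blank wells on each plate.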
TAG inh – reduces triacylglycerol accumulation in H9c2 cells; Nile Red lipid (TAG) fluorescence; cells loaded with 200 µM oleic acid; hit rate 0.66% among 230,000; inhibition, % at 12.5 µM;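 active = pattern-corrected inhibition of lipid staining of at least 50% with the nuclear-stain viability signal not falling by more than 50%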
PERK inh – blocks human PERK kinase; Q9NZJ5; inhibition, % at 5.6 µM; hit rate 0.17% among 220,000; CHO PERK-DD fusion, SEAP luminescence translation reporter;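 active = inhibition above the mean inhibition of all tested compounds plus 3 SD, set separately per screening campaign, cut at about 2.9% in these data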;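 also: PERK kinase domain activated by AP20187 dimerizer at 100 nM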
MDM2 E3 inh – inhibitors of human Mdm2 E3 ubiquitin ligase | Q00987 | cell-based MDM2 ubiquitination luciferase reporter, 2 h; 0 = plate control, 100 = twice control, blank-subtracted | signal enhancement, % at 5 µM | hit rate 0.11% among 210,000 | AID 1230;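 active = signal enhancement of 30% or more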;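 also: luminescence tracks abundance of the self-degrading MDM2-luciferase fusion protein; higher signal means inhibition of MDM2 E3 ligase activity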
Target sequence (Q00987 whole entry, looked up, the tested form may be a part): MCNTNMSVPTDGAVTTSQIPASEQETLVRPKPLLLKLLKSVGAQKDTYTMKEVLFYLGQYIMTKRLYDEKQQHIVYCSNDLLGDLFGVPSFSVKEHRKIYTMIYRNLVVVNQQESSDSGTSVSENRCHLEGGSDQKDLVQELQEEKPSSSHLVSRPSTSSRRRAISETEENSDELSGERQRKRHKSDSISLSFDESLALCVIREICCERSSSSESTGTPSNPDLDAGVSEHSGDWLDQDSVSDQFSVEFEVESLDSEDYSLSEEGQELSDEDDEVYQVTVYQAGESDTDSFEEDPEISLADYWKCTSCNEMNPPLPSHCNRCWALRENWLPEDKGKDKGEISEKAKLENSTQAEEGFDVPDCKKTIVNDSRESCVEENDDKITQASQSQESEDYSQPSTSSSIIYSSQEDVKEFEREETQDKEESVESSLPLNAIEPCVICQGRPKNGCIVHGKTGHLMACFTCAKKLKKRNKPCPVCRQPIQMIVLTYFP
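Timing – 2 h compound exposure at 37 °C · Assay system – mammalian cells stably expressing self-ubiquitinating, self-degrading MDM2 E3–luciferase fusion · Amount – 2000 cells seeded into each well · Measure – % luminescence enhancement versus blank-corrected plate control mean · Measured by – SteadyLite luminescence, 15 min reagent step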
Hck-Nef confirm – Hck-Nef kinase inhibition, confirmation. Recombinant Hck-YEEI:Nef, Z-Lyte FRET kinase assay. AID 463188. shares compounds with Hck-Nef inh. hit rate 28% among 1,300. calls only at 10 µM;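 active = average inhibition of at least 50%, with Z-scores no higher than 3 in both the phospho-tyrosine peptide and fluorescence counterscreens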
Hits are given with their value; n = inactive; x = no result shown; + = active, no number. An excerpt weighted towards active compounds, which were near 1.3% of everything screened.

SMILES	Hck-Nef inh	PKD1 inh	Rad51 HR inh	TAG inh	PERK inh	MDM2 E3 inh	Hck-Nef confirm
C[C@@H]1CN([C@@H](C)CO)C(=O)CCCn2nncc2CO[C@@H]1CN(C)S(=O)(=O)c1ccc(Oc2ccccc2)nc1	x	x	x	n	x	x	x
Cc1ccc(C)c(S(=O)(=O)N2CCCOC2CNC(=O)C(=O)NCc2ccccn2)c1 (stereo unspecified)	x	x	x	n	x	x	x
CC1(C(=O)NCc2ccncc2)Cc2c(-c3cccc(C(F)(F)F)c3)ccnc2O1 (stereo unspecified)	x	x	x	n	x	x	x
CCCCN(C)CCOc1ccccc1OCC	60	n	x	x	n	n	n
Cc1cc(NC(=O)CSc2nc(C(C)C)nc3c2c(=O)n(C)c(=O)n3C)no1	n	n	n	n	n	33.3	x
Cc1cccc(N=c2oc3cc(O)ccc3cc2C(N)=O)c1	152.8	n	n	n	n	n	x
CC(=O)c1cccc(NC(=S)NC(=O)c2ccccc2)c1	n	n	x	x	n	n	x
O=[N+]([O-])c1ccc(/C=N/N=C/c2ccc([N+](=O)[O-])o2)o1	n	n	n	n	n	77.4	x
CCN1C(=O)[C@H]2[C@H]3CN=C(SC)N3[C@@](C)(C(=O)OC)[C@H]2C1=O	x	x	x	n	x	x	x
Cc1ccc2nc3c(cc(C#N)c(=O)n3-c3nccs3)c(=O)n2c1	184.9	n	n	n	n	n	x
Cc1cc(/C=N/Nc2ccc([N+](=O)[O-])cn2)c(C)n1-c1ccc(C(=O)O)cc1	79	n	n	n	n	n	n
Cc1cc(C)c2cc(CN(CCO)Cc3nnnn3Cc3ccc(F)cc3)c(=O)[nH]c2c1	n	n	n	n	n	n	x
CC1CCCCN1N=Nc1nc2c([nH]1)c(=O)n(C)c(=O)n2C (stereo unspecified)	x	x	x	n	x	x	x
Cc1cccn2c(=O)c3cc(C(=O)NCCc4ccccc4)c(=N)n(CCCn4ccnc4)c3nc12	60.8	n	n	n	n	n	x
COc1ccc(/C=N/NC(=O)COc2cccc3cccnc23)cc1OC	54	n	n	n	n	n	n
O=C(Nc1ccc(F)cc1)c1ccccc1S(=O)(=O)c1ccccc1[N+](=O)[O-]	n	n	n	x	n	48.8	x
O=C(Oc1cc2oc(=O)c3c(c2cc1Cl)CCCC3)c1ccco1	82.8	n	n	n	n	n	x
Nc1ccn([C@@H]2O[C@H](CNCC3=CCOc4ccc(O)cc43)[C@@H](O)[C@H]2O)c(=O)n1	x	x	x	n	x	x	x
Cc1cccc(-n2c(O)c(C=Nc3ccccc3O)c3ccccc3c2=O)n1	n	x	n	n	n	n	x
COc1cc(C(=O)NCc2ccccc2)cc(Br)c1OC	n	n	x	x	n	n	x
CCc1cc(=S)n2c([nH]c3ccccc32)c1C#N	71	n	n	n	n	n	n
O=C(Cn1nnc(-c2ccc(NC(=O)c3ccccc3F)cc2)n1)NCc1ccc(F)cc1	61	x	n	n	n	x	n
CCc1ccc(Nc2ncnc3nc[nH]c23)cc1	63.2	x	n	n	n	n	+
C/C=C/C=C\C(=O)Nc1cccc(C2=NOC3(C2)C[C@@H](C(N)=O)N(C(=O)c2cc([N+](=O)[O-])cc([N+](=O)[O-])c2)C3)c1 (stereo partly specified)	50	x	n	n	x	n	n
COCCCn1c(=NC(=O)c2ccccc2)c(C#N)cc2c(=O)n3cccc(C)c3nc21	81.5	x	n	n	n	n	n
SMILES	Hck-Nef inh	PKD1 inh	Rad51 HR inh	TAG inh	PERK inh	MDM2 E3 inh	Hck-Nef confirm
Cc1cc(C(=O)CCl)c(C)n1CCc1ccc(Cl)cc1	n	n	x	59.0	n	x	x
Cc1cc(NC(=O)c2cccs2)n(-c2nc3ccccc3[nH]2)n1	85.2	n	x	n	n	x	n
COCc1cc(=O)n2c([nH]c3ccccc32)c1C#N	67	n	n	x	n	n	x
O=c1/c(=C/c2ccccn2)sc2n1CN(c1ccccc1)CN=2	n	n	n	n	n	n	x
COc1cccc(N=C2SC(CC(=O)Nc3ccccc3)C(=O)N2Cc2ccccn2)c1 (stereo unspecified)	n	n	n	n	n	n	x
O=C(O)C1Nc2c(O)cc(Cl)c([N+](=O)[O-])c2C2C=CCC12 (stereo unspecified)	69.7	n	n	n	n	n	x
Cc1ccc2nc(-c3ccc(NC(=S)NC4CC(C)(C)NC(C)(C)C4)cc3)sc2c1	n	n	n	52.6	n	n	x
CCOC(=O)c1cc2c(=O)n3ccccc3nc2n(Cc2ccco2)c1=NC(=O)c1ccccc1OCC	n	n	n	n	n	n	x
CCOC(=O)C1CCCN(C(=O)c2ccncc2)CC1 (stereo unspecified)	x	x	x	n	x	x	x
COc1cc(C=C2C(=O)c3ccccc3C2=O)cc(OC)c1OC	n	n	n	n	n	n	x
Cc1cccc(-n2c(O)c(C=Nc3ccccc3-c3n[nH]c(=S)[nH]c3=O)c3ccccc3c2=O)n1	n	x	n	n	n	n	x
COC(=O)Cc1[nH]n(-c2nc3ccccc3s2)c(=O)c1C(C)=Nc1ccc(Cl)cc1	63.7	x	x	n	n	n	n
COC(=O)c1ccccc1NC(=O)CSc1nc2ccsc2c(=O)n1CCCCC(=O)O	x	x	x	n	x	x	x
Cc1nn(CC(=O)Nc2ccc3c(c2)oc2ccccc23)c(=O)c2ccccc12	50.5	n	x	n	n	n	n
O=C(CCC1CCN(C(=O)c2ccco2)CC1)NCc1ccc(F)cc1	x	x	x	n	x	x	x
CCN1CCN(Cc2ccc(NC(=O)c3ccc(C)c(NC(=O)c4ccc5n[nH]nc5c4)c3)cc2C(F)(F)F)CC1	76	x	n	n	x	n	+
CCCC1=Nc2cc(C(=O)NCCCOC(C)C)ccc2Sc2ccccc21	n	n	n	n	n	n	x
Cc1ccc(-n2c(O)c(C=Nc3ccccc3-c3n[nH]c(=S)[nH]c3=O)c3ccccc3c2=O)cc1C	84.4	n	n	n	n	n	+
CC(/C=C1\SC(=S)N(NS(=O)(=O)c2ccc(C)cc2)C1=O)=C\c1ccccc1	99.1	x	x	n	n	n	+
c1coc(-c2nc(-c3ccco3)c(-c3ccco3)nc2-c2ccco2)c1	59.8	n	n	x	n	n	n
O=C(Nc1ccc(-c2csc(Nc3ccccc3)n2)cc1)c1cc([N+](=O)[O-])cc(C(F)(F)F)c1	n	x	n	n	x	n	x
COc1ccc(-c2ccc3[nH]c4c(c3c2)CCN2C(=O)[C@@H]([C@H](C)O)[C@@H](N(C)C(=O)Nc3ccccc3)C[C@@H]42)cc1	x	x	x	n	x	x	x
C=CCn1c(NS(=O)(=O)c2ccccc2)c(S(=O)(=O)c2ccc(C)cc2)c2nc3ccccc3nc21	83.3	n	n	x	n	n	n
COc1cc2ncnc(NCc3ccc(C)cc3)c2cc1OC	n	n	n	n	n	n	x
N#Cc1cc2c(=O)n3ccccc3nc2n(CCCN2CCOCC2)c1=O	149.2	n	n	n	n	n	x
COc1ccc(-n2c(N)c(C(=O)NCc3ccco3)c3nc4ccccc4nc32)cc1	68.9	n	n	x	n	n	n
Clc1ccccc1OCCNc1nc(NCC2CC2)nc2ccsc12	x	x	x	n	x	x	x
Cc1ccc(C)c(NC(=O)Cn2nc(-c3ccccc3)nc2-c2ccccc2)c1	58.6	n	n	n	n	n	n
O=C(N/N=C/c1ccc([N+](=O)[O-])o1)c1ccc(NS(=O)(=O)c2cccs2)cc1	55.5	x	n	n	n	n	n
O=C(COc1cccc2cccnc12)N/N=C1\SCC(=O)N1Cc1ccccc1	n	n	n	n	n	n	x
